Test results reported in ChEMBL document CHEMBL1132289, “Novel potent and selective central 5-HT3 receptor ligands provided with different intrinsic efficacy. 2. Molecular basis of the intrinsic efficacy of arylpiperazine derivatives at the central 5-HT3 receptors” (J Med Chem, 1999).
pEC50, pIC50, pKi: −log10 of the molar value.

Columns and labels:
[1] = target: T1, 5-hydroxytryptamine receptor 1A (Rattus norvegicus, UniProt P19327); test: Binding affinity against 5-hydroxytryptamine 1A receptor of rat hippocampus tissue.; format: tissue-based
T1 sequence (P19327 whole entry): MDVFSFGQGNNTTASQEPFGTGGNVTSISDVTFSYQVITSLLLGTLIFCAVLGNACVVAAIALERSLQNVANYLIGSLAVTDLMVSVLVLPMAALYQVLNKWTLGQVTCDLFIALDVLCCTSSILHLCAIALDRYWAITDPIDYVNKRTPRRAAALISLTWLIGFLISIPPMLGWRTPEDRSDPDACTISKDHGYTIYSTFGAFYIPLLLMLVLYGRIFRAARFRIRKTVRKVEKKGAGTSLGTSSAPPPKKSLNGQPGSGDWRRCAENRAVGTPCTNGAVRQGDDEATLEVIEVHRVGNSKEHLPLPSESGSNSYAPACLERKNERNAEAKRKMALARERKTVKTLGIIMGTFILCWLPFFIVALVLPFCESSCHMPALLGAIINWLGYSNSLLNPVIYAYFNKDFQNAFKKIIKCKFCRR
Method in brief: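 Rat tissue homogenized in ice-cold 50 mM Tris HCl, resuspended in 50 mM Tris HCl pH 7.4. [3H]8-OH-DPAT 0.5 nM final, 4 mg tissue/sample, 0.5 mL incubation. Stopped by vacuum filtration through GF/B filters, scintillation counting. Mean ± SEM of three determinations.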

[2] = target: T2, 5-hydroxytryptamine receptor 1B (Rattus norvegicus, UniProt P28564); test: Binding affinity against 5-hydroxytryptamine 1B receptor of rat striatum; format: tissue-based
T2 sequence (P28564 whole entry): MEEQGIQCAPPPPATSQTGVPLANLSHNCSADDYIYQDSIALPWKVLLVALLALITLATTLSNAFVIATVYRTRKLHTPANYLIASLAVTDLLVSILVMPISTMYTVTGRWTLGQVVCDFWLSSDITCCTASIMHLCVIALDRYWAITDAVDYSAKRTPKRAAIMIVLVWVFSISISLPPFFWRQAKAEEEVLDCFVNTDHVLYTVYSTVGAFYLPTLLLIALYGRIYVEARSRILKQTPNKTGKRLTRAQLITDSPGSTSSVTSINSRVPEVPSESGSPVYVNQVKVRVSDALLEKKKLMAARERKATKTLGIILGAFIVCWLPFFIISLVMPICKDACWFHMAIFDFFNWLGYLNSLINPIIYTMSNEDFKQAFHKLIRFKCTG
Method in brief: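 [3H]5-HT 2.3 nM final, 14 mg tissue/sample, 1.0 mL, in 50 mM Tris HCl pH 7.7 with 10 μM pargyline, 4 mM CaCl2 and 0.1% ascorbic acid. Filtration through GF/B filters, scintillation counting. […] Mean ± SEM of three determinations.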

[3] = target: T3, Serotonin 3 (5-HT3) receptor (Rattus norvegicus) (UniProt P35563+Q9JJ16); test: Intrinsic efficacy against 5-hydroxytryptamine 3 receptor; PA means partial agonist; format: functional; details: filed as partial agonist
Method in brief: (§1)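 NG 108-15 cells grown 2 days, washed, then exposed 10 min at 37 °C to buffer containing 10 mM guanidinium, [14C]guanidinium, 10 μM substance P, and/or 1 μM 5-HT, with eight drug concentrations. Cells lysed in NaOH, then scintillation counting. EC50 for agonists, IC50 for antagonists. Triplicate per concentration.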

[4] = target: T4, Serotonin 3 (5-HT3) receptor (Rattus norvegicus, UniProt P35563+Q9JJ16); test: Inhibition of [3H]granisetron binding to 5-hydroxytryptamine 3 receptor (5-HT 3 receptor) of rat cortex and hippocampus tissue; format: tissue-based
T4 sequence (P35563 whole entry): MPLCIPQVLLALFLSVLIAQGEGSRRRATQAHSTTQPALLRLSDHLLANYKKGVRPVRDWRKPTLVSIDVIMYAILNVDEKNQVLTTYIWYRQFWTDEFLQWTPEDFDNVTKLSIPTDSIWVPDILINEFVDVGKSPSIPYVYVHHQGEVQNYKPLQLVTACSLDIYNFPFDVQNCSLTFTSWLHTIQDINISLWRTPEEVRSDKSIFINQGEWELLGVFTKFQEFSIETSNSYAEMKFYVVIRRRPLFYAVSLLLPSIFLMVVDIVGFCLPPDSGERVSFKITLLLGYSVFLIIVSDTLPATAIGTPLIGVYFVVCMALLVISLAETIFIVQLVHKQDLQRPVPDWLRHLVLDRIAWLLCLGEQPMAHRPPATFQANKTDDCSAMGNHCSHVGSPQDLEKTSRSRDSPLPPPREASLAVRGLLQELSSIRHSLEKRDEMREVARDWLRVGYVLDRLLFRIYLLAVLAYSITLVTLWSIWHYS
T4 sequence (Q9JJ16 whole entry): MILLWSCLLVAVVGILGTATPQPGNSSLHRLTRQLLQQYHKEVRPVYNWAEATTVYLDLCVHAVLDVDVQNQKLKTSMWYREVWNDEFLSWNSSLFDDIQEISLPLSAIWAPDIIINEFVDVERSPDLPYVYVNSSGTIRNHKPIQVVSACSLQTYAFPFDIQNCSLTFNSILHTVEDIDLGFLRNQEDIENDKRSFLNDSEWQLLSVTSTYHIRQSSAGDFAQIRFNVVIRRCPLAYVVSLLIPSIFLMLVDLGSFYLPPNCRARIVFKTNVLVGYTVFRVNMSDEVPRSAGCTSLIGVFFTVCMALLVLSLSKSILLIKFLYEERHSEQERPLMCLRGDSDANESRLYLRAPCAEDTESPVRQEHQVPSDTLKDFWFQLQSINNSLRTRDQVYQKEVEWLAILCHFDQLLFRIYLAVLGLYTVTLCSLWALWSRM

[5] = target: T5, 5-hydroxytryptamine receptor 2C (Rattus norvegicus, UniProt P08909); test: Binding affinity against 5-hydroxytryptamine 2C receptor of rat cortex; format: tissue-based
T5 sequence (P08909 whole entry): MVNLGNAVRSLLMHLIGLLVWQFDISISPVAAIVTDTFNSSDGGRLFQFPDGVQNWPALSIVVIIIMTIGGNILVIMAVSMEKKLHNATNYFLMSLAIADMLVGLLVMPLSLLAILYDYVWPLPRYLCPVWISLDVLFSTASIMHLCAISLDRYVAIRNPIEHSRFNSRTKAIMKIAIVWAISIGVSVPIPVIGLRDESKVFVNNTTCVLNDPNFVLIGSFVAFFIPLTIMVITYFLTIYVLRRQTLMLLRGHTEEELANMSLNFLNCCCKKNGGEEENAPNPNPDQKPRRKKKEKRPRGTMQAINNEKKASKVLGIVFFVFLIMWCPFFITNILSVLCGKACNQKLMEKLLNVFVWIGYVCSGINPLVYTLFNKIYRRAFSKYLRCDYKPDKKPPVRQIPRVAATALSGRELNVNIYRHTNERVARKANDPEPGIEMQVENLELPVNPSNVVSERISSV

[6] = target: T6, 5-hydroxytryptamine receptor 2A (Rattus norvegicus, UniProt P14842); test: Binding affinity against 5-hydroxytryptamine 2A receptor of rat pre-frontal cortex; format: tissue-based
T6 sequence (P14842 whole entry): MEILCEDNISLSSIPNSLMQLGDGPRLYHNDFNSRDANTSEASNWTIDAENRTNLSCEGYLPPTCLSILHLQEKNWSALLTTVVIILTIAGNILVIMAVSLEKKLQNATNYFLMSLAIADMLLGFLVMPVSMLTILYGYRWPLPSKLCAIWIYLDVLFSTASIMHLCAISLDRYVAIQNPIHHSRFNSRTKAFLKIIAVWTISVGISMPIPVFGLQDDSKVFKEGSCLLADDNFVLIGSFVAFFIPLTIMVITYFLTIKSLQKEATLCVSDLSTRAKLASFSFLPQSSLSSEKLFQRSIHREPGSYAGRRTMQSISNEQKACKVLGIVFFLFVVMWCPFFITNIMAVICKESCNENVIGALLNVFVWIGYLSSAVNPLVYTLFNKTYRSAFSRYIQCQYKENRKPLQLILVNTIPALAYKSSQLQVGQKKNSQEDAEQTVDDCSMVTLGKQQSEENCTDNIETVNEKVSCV
Method in brief: (§2)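 Membranes incubated with [3H]ketanserin 0.5 nM final, 8 mg tissue/sample, 0.5 mL, 50 mM Tris HCl pH 7.7. Filtration through GF/B filters, then scintillation counting. […] Mean ± SEM of three determinations.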

NG108-15 [7] = test: (§3) Quantitative effect on the [14C]guanidinium accumulation in NG 108-15 cells (mouse neuroblastoma and rat glioma hybrid cells); format: functional, cell-based; details: Murinae; method in brief: as §1
[8] = target: Sodium-dependent serotonin transporter (Rattus norvegicus, UniProt P31652); test: Binding affinity towards Serotonin transporter was determined in rat forebrain membrane; format: cell membranes
Sequence of Sodium-dependent serotonin transporter (P31652 whole entry): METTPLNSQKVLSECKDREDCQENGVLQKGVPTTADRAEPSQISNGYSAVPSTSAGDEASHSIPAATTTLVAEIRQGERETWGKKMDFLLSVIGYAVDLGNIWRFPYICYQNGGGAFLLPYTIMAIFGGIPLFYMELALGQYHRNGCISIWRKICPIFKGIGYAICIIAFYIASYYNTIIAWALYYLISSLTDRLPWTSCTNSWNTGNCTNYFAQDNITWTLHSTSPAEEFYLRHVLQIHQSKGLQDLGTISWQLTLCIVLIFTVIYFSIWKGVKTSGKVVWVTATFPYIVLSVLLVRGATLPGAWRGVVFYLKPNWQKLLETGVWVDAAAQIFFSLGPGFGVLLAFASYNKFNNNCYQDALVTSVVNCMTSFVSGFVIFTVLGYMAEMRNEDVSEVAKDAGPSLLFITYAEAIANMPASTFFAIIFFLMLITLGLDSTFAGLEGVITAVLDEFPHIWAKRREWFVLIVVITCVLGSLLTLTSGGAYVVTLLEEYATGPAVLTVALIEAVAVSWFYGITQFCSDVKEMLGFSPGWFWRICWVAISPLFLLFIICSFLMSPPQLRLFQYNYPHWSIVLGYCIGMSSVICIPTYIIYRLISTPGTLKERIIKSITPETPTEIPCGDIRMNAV
Method in brief: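 Membranes stored at -80 °C. [3H]paroxetine 0.1 nM final, 2 mg tissue/sample, 2.0 mL, in 50 mM Tris HCl pH 7.4 with 120 mM NaCl and 5 mM KCl. Filters presoaked in 0.5% poly(ethylenimine). Mean ± SEM of three determinations.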

[9] = target: T3, Serotonin 3 (5-HT3) receptor (Rattus norvegicus); test: Intrinsic efficacy for rat 5-hydroxytryptamine 3 receptor; format: protein-complex assay; details: filed as antagonist
NG108-15 [10] = test: as §3; format: functional, cell-based; details: Murinae; remark: listed apart in the source
[11] = target: T3, Serotonin 3 (5-HT3) receptor (Rattus norvegicus); test: Intrinsic efficacy against 5-hydroxytryptamine 3 receptor; A means pure agonist; format: functional; details: filed as agonist
Method in brief: (§4)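 Mouse neuroblastoma × rat glioma NG 108-15 cells grown 2 days in DMEM; washed, then incubated 10 min at 37 °C in guanidinium buffer B (135 mM NaCl, 10 mM guanidinium, pH 7.4) with […] [14C]guanidinium, 10 μM substance P, 1 μM 5-HT where indicated, eight drug concentrations; ice-cold choline wash, NaOH lysis, scintillation counting. Triplicates; EC50 (agonists/partial agonists) or IC50 (antagonists).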

NG108-15 [12] = test: Quantitative effect on the [14C]guanidinium accumulation in NG 108-15 cells.; format: functional, cell-based; details: Murinae; method in brief: as §4
[13] = target: T4, Serotonin 3 (5-HT3) receptor; test: Inhibition of [3H]granisetron binding to 5-hydroxytryptamine 3 receptor of rat cortical membrane
[14] = target: T2, 5-hydroxytryptamine receptor 1B; test: Binding affinity against 5-hydroxytryptamine 1B receptor of rat striatum.; format: tissue-based
[15] = target: T5, 5-hydroxytryptamine receptor 2C; test: Binding affinity against 5-hydroxytryptamine 2C receptor of rat cortex.
[16] = target: T6, 5-hydroxytryptamine receptor 2A; test: Binding affinity against 5-hydroxytryptamine 2A receptor of rat pre-frontal cortex.; method in brief: as §2

Structure (SMILES): CN1CCN(c2cc3c4c(cccc4n2)-c2ccccc2-3)CC1
- pKi [1]: 4.62
- pKi [2]: 6.19
- Intrinsic efficacy [3]: Partial agonist
- pKi [4]: 8.74
- pKi [5]: < 5.00
- pKi [6]: 4.89
- pEC50 (NG108-15 [7]): 7.92
- pKi [8]: 5.80

Structure (SMILES): CN1CCN(c2nc3ccccc3c3c2CCc2ccccc2-3)CC1
- Intrinsic efficacy [9]: Antagonist
- pKi [4]: 8.38
- pIC50 (NG108-15 [10]): 8.34

Structure (SMILES): NCCc1c[nH]c2ccc(O)cc12 [SEROTONIN]
- Intrinsic efficacy [11]: Agonist
- pEC50 (NG108-15 [12]): 6.53

Structure (SMILES): CCOC(=O)c1c(N2CCN(C)CC2)nc2cccc3c2c1-c1ccccc1-3
- pKi [4]: 8.41

Structure (SMILES): CN1CCN(c2nccc3c2ccc2ccccc23)CC1
- Intrinsic efficacy [11]: Agonist
- pKi [4]: 7.54
- pEC50 (NG108-15 [7]): 7.52

Structure (SMILES): CN1CCN(c2nc3ccccc3c3ccccc23)CC1
- Intrinsic efficacy [11]: Agonist
- pEC50 (NG108-15 [7]): 8.00

Structure (SMILES): CN1CCN(c2nc3ccccc3c3c2ccc2ccccc23)CC1
- pKi [13]: 7.34

Structure (SMILES): CN1CCN(c2nccc3c2CCc2ccccc2-3)CC1
- Intrinsic efficacy [11]: Agonist
- pKi [4]: 7.80
- pEC50 (NG108-15 [7]): 8.15

Structure (SMILES): CN1CCN(c2nc3ccccc3c3c2CCC2CCCCC32)CC1 (stereo not drawn)
- Intrinsic efficacy [9]: Antagonist
- pKi [13]: 7.54
- pIC50 (NG108-15 [10]): 6.60

Structure (SMILES): CN1C2CCCC1CC(NC(=O)c1nn(C)c3ccccc13)C2 (stereo not drawn)
- Intrinsic efficacy [9]: Antagonist

Structure (SMILES): CN1CCN(c2nc3c(c4c2CSc2ccccc2-4)CCCC3)CC1
- pKi [4]: 5.57

Structure (SMILES): CN1CCN(c2cc(C34C[C@H]5C[C@@H](C3)C[C@@H](C4)C5)c3ccccc3n2)CC1
- Intrinsic efficacy [9]: Antagonist
- pKi [4]: 7.10
- pIC50 (NG108-15 [10]): 7.10

Structure (SMILES): CN1CCN(c2ccnc3c2ccc2ccccc23)CC1
- pKi [4]: 6.31

Structure (SMILES): CN1CCN(c2nc3ccccc3c3c2CSc2ccccc2-3)CC1
- pKi [13]: 7.72

Structure (SMILES): CN1CCN(c2nc3ccccc3c3c2CCCC3)CC1
- Intrinsic efficacy [3]: Partial agonist
- pEC50 (NG108-15 [7]): 9.60

Structure (SMILES): c1ccc2nc(N3CCNCC3)ccc2c1
- Intrinsic efficacy [11]: Agonist

Structure (SMILES): CN1CCN(c2nc3ccccc3c3c2CC2CCC3C2)CC1 (stereo not drawn)
- Intrinsic efficacy [9]: Antagonist
- pIC50 (NG108-15 [10]): 8.10

Structure (SMILES): CN1CCN(c2nc3ccccc3c3c2CCc2sccc2-3)CC1
- pKi [1]: 4.92
- pKi [14]: 5.82
- Intrinsic efficacy [9]: Antagonist
- pKi [13]: 8.24
- pKi [15]: 3.38
- pKi [16]: 5.51
- pIC50 (NG108-15 [10]): 7.21
- pKi [8]: 5.34

Structure (SMILES): CN1CCN(c2nc3ccccc3c(-c3ccccc3)c2COC(=O)c2ccccc2)CC1
- pKi [1]: 5.39
- pKi [2]: 5.12
- Intrinsic efficacy [9]: Antagonist
- pKi [4]: 8.06
- pKi [5]: 7.51
- pKi [6]: < 5.00
- pIC50 (NG108-15 [10]): 8.05
- pKi [8]: 5.96

Structure (SMILES): CCCN(CCC)C(=O)c1c(N2CCN(C)CC2)nc2cccc3c2c1-c1ccccc1-3
- Intrinsic efficacy [3]: Partial agonist
- pKi [4]: 8.52

Structure (SMILES): CCCCOC(=O)c1c(N2CCN(C)CC2)nc2cccc3c2c1-c1ccccc1-3
- pKi [4]: 7.11

Structure (SMILES): CN1CCN(c2nc3ccccc3c3c2C(=O)c2ccccc2-3)CC1
- Intrinsic efficacy [9]: Antagonist
- pKi [4]: 7.70
- pIC50 (NG108-15 [10]): 6.86

Structure (SMILES): c1ccc2c(c1)ccc1c(N3CCOCC3)nccc12
- pKi [4]: 5.31

Structure (SMILES): c1ccc2c(c1)CCc1c(N3CCOCC3)nc3ccccc3c1-2
- pKi [13]: < 5.28

Structure (SMILES): CN1CCN(c2nc3c(c4c2CCc2ccccc2-4)CCCC3)CC1
- pKi [4]: 5.64
